Results reported in ChEMBL document CHEMBL4011617, “Ugi Reaction-Derived α-Acyl Aminocarboxamides Bind to Phosphatidylinositol 3-Kinase-Related Kinases, Inhibit HSF1-Dependent Heat Shock Response, and Induce Apoptosis in Multiple Myeloma Cells” (J Med Chem, 2017).
Calls of active or inactive are those of the source. The rule behind the calls is not given here.

Tests used:
INA-6 [1] = assay: Inhibition of heat shock response in human INA-6 cells assessed as reduction in HSF-1 mediated upregulation of the heat shock protein HSP72 at 50 uM preincubated for 4 hrs followed by HSP90 inhibitor and HSR inducer NVP-AUY922 addition measured after 4 hrs by ELISA; type: functional, cell-based
In short: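 HSP72 quantified by ELISA in the same protein lysates used for Western blots. INA-6 cells received compound for 4 h, then NVP-AUY922 co-treatment for 4 h more to stimulate HSF1. DMSO-only and NVP-AUY922-only cells served as negative and positive controls.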

INA-6 [2] = assay: Inhibition of heat shock response in human INA-6 cells assessed as reduction in HSF-1 mediated upregulation of the heat shock protein HSP27 at 50 uM preincubated for 4 hrs followed by HSP90 inhibitor and HSR inducer NVP-AUY922 addition measured after 4 hrs by Western blot method; type: functional, cell-based
In short: (§1)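 INA-6 myeloma cells pretreated with test compound for 4 h, then co-treated with the HSP90 inhibitor/HSR inducer NVP-AUY922 for a further 4 h. Cells harvested; HSP72, HSP27, HSF1 or phospho-HSF1 probed by Western blot with β-actin as loading control. DMSO-only cells were the negative control; NVP-AUY922-only cells were the positive control.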

INA-6 [3] = assay: Inhibition of heat shock response in human INA-6 cells assessed as reduction in HSF-1 mediated upregulation of the heat shock protein HSP27 at 50 uM preincubated for 4 hrs followed by HSP90 inhibitor and HSR inducer NVP-AUY922 addition measured after 4 hrs by ELISA; type: functional, cell-based
[4] = target: CCR4-NOT transcription complex subunit 1 (Homo sapiens) (UniProt A5YKK6); assay: Binding affinity to CCR4-NOT transcription complex subunit 1 in human INA-6 cells after 3 hrs by nanoLC-MS/MS method; type: cell-based
In short: (§2)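 The biotinylated inhibitor was loaded on streptavidin beads, with empty beads as the control. Eluates were trypsin-digested and run by nanoLC-MS/MS. Inhibitor/control ratios came from label-free quantification, taken as medians of five biological replicates. Enrichment was called at Benjamini-Hochberg-adjusted limma p < 0.02.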

[5] = target: CCR4-NOT transcription complex subunit 2 (Homo sapiens) (UniProt Q9NZN8); assay: Binding affinity to CCR4-NOT transcription complex subunit 2 in human INA-6 cells after 3 hrs by nanoLC-MS/MS method; type: cell-based; in short: as §2
[6] = target: CCR4-NOT transcription complex subunit 6-like (Homo sapiens) (UniProt Q96LI5); assay: Binding affinity to CCR4-NOT transcription complex subunit 6-like in human INA-6 cells after 3 hrs by nanoLC-MS/MS method; type: cell-based; in short: as §2
[7] = target: CCR4-NOT transcription complex subunit 7 (Homo sapiens) (UniProt Q9UIV1); assay: Binding affinity to CCR4-NOT transcription complex subunit 7 in human INA-6 cells after 3 hrs by nanoLC-MS/MS method; type: cell-based; in short: as §2
[8] = target: CCR4-NOT transcription complex subunit 3 (Homo sapiens) (UniProt O75175); assay: Binding affinity to CCR4-NOT transcription complex subunit 3 in human INA-6 cells after 3 hrs by nanoLC-MS/MS method; type: cell-based; in short: as §2
[9] = target: DNA-dependent protein kinase catalytic subunit (Homo sapiens) (UniProt P78527); assay: Binding affinity to PRKDC protein in human INA-6 cells after 3 hrs by nanoLC-MS/MS method; type: cell-based; in short: as §2
[10] = target: Serine-protein kinase ATM (Homo sapiens) (UniProt Q13315); assay: Binding affinity to ATM protein in human INA-6 cells after 3 hrs by nanoLC-MS/MS method; type: cell-based; in short: as §2
[11] = target: Serine/threonine-protein kinase ATR (Homo sapiens) (UniProt Q13535); assay: Binding affinity to ATR protein in human INA-6 cells after 3 hrs by nanoLC-MS/MS method; type: cell-based; in short: as §2
[12] = target: Serine/threonine-protein kinase mTOR (Homo sapiens) (UniProt P42345); assay: Binding affinity to mTOR protein in human INA-6 cells after 3 hrs by nanoLC-MS/MS method; type: cell-based; in short: as §2
[13] = target: CCR4-NOT transcription complex subunit 9 (Homo sapiens) (UniProt Q92600); assay: Binding affinity to RCD1 protein in human INA-6 cells after 3 hrs by nanoLC-MS/MS method; type: cell-based; in short: as §2
INA-6 [14] = assay: Inhibition of heat shock response in human INA-6 cells assessed as reduction in HSF-1 mediated upregulation of the heat shock protein HSP72 at 50 uM preincubated for 4 hrs followed by HSP90 inhibitor and HSR inducer NVP-AUY922 addition measured after 4 hrs by Western blot method; type: functional, cell-based; in short: as §1
INA-6 [15] = assay: Downregulation of NVP-AUY922-induced HSF-1 protein expression in human INA-6 cells at 50 uM preincubated for 4 hrs followed by NVP-AUY922 addition measured after 4 hrs by Western blot method; type: functional, cell-based; in short: as §1
[16] = target: T1, Heat shock factor protein 1 (Homo sapiens) (UniProt Q00613); assay: Inhibition of NVP-AUY922-induced HSF-1 phosphorylation at S326 residue in human INA-6 cells at 50 uM preincubated for 4 hrs followed by NVP-AUY922 addition measured after 4 hrs by Western blot method; type: cell-based; in short: as §1
T1 sequence (whole entry): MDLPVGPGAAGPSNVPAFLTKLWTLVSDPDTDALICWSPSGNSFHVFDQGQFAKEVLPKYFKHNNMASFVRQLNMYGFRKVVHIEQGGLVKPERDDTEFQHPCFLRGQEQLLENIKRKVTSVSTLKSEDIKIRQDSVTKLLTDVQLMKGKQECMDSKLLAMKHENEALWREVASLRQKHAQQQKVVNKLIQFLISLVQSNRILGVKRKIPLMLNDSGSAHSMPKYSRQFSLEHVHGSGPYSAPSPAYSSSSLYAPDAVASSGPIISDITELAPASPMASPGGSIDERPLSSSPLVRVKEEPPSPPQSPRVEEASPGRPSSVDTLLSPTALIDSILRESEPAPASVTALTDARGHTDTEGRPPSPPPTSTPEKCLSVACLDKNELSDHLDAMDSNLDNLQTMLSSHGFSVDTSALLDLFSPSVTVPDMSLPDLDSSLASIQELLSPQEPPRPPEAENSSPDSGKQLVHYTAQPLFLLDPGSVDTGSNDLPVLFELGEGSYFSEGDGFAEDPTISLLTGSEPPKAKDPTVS

INA-6 [17] = assay: Effect on NVP-AUY922-induced HSF-1 mRNA expression in human INA-6 cells at 50 uM preincubated for 4 hrs followed by NVP-AUY922 addition measured after 4 hrs by RT-PCR method; type: functional, cell-based
In short: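 INA-6 cells exposed to compound for 4 h, then co-treated with 10 nM NVP-AUY922 for another 4 h. Total RNA isolated; HSP27, HSP72 and HSF1 transcripts measured by real-time PCR and normalized to α-tubulin. Means and standard deviations from three independent experiments.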

CCR4-NOT transcription complex subunit 7 (Homo sapiens), sequence (Q9UIV1 whole entry, one chain of several): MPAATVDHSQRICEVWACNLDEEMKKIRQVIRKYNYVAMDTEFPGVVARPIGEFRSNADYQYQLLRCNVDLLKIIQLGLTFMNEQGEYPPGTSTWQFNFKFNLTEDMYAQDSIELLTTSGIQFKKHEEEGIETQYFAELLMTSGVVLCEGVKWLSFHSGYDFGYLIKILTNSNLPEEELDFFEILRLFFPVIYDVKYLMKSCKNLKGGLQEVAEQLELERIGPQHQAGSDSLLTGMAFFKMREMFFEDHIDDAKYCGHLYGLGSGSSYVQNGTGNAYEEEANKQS
CCR4-NOT transcription complex subunit 3 (Homo sapiens), sequence (O75175 whole entry, one chain of several): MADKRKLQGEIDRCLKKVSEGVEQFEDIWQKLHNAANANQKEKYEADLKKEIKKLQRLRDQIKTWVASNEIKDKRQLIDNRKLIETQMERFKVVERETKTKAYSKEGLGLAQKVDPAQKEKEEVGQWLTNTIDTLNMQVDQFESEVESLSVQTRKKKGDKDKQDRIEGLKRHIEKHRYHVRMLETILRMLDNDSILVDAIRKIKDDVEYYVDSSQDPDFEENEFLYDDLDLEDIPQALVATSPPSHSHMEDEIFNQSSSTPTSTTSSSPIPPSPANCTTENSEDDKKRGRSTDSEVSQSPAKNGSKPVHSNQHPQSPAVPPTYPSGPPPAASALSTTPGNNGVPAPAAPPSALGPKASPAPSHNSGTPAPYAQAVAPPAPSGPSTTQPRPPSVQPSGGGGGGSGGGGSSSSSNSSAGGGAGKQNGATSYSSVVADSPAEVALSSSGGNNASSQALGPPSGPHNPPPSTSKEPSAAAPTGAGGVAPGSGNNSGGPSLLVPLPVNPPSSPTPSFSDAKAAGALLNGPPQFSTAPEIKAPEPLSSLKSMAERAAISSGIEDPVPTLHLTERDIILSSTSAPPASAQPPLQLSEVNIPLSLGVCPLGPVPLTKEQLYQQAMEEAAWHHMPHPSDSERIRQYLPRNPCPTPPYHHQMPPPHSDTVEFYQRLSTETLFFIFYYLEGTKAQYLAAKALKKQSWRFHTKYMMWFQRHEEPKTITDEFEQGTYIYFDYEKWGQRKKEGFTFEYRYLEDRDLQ
CCR4-NOT transcription complex subunit 2 (Homo sapiens), sequence (Q9NZN8 whole entry, one chain of several): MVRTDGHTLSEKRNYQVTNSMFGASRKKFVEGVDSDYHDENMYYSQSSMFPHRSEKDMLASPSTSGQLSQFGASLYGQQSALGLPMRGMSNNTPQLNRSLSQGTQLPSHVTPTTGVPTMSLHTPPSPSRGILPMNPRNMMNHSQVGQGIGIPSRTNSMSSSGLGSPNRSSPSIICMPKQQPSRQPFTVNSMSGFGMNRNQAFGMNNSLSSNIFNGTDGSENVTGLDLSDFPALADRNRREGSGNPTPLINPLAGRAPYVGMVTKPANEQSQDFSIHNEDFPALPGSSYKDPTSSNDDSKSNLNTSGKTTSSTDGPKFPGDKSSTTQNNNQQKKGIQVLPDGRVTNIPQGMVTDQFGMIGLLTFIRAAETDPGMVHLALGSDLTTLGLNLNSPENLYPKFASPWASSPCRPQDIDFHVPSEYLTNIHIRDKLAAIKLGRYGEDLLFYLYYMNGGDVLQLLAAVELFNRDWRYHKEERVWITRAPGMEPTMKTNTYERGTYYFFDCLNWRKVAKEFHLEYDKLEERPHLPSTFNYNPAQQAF
CCR4-NOT transcription complex subunit 9 (Homo sapiens), sequence (Q92600 whole entry, one chain of several): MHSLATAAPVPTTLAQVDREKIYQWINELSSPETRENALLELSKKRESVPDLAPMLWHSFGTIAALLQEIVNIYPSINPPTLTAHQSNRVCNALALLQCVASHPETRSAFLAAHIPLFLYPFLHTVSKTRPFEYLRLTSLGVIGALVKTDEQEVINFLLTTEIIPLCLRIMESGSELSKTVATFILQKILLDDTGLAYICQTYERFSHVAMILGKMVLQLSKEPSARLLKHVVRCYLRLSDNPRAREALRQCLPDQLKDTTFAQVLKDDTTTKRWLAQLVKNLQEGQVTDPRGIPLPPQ
CCR4-NOT transcription complex subunit 1 (Homo sapiens), sequence (A5YKK6 whole entry, one chain of several): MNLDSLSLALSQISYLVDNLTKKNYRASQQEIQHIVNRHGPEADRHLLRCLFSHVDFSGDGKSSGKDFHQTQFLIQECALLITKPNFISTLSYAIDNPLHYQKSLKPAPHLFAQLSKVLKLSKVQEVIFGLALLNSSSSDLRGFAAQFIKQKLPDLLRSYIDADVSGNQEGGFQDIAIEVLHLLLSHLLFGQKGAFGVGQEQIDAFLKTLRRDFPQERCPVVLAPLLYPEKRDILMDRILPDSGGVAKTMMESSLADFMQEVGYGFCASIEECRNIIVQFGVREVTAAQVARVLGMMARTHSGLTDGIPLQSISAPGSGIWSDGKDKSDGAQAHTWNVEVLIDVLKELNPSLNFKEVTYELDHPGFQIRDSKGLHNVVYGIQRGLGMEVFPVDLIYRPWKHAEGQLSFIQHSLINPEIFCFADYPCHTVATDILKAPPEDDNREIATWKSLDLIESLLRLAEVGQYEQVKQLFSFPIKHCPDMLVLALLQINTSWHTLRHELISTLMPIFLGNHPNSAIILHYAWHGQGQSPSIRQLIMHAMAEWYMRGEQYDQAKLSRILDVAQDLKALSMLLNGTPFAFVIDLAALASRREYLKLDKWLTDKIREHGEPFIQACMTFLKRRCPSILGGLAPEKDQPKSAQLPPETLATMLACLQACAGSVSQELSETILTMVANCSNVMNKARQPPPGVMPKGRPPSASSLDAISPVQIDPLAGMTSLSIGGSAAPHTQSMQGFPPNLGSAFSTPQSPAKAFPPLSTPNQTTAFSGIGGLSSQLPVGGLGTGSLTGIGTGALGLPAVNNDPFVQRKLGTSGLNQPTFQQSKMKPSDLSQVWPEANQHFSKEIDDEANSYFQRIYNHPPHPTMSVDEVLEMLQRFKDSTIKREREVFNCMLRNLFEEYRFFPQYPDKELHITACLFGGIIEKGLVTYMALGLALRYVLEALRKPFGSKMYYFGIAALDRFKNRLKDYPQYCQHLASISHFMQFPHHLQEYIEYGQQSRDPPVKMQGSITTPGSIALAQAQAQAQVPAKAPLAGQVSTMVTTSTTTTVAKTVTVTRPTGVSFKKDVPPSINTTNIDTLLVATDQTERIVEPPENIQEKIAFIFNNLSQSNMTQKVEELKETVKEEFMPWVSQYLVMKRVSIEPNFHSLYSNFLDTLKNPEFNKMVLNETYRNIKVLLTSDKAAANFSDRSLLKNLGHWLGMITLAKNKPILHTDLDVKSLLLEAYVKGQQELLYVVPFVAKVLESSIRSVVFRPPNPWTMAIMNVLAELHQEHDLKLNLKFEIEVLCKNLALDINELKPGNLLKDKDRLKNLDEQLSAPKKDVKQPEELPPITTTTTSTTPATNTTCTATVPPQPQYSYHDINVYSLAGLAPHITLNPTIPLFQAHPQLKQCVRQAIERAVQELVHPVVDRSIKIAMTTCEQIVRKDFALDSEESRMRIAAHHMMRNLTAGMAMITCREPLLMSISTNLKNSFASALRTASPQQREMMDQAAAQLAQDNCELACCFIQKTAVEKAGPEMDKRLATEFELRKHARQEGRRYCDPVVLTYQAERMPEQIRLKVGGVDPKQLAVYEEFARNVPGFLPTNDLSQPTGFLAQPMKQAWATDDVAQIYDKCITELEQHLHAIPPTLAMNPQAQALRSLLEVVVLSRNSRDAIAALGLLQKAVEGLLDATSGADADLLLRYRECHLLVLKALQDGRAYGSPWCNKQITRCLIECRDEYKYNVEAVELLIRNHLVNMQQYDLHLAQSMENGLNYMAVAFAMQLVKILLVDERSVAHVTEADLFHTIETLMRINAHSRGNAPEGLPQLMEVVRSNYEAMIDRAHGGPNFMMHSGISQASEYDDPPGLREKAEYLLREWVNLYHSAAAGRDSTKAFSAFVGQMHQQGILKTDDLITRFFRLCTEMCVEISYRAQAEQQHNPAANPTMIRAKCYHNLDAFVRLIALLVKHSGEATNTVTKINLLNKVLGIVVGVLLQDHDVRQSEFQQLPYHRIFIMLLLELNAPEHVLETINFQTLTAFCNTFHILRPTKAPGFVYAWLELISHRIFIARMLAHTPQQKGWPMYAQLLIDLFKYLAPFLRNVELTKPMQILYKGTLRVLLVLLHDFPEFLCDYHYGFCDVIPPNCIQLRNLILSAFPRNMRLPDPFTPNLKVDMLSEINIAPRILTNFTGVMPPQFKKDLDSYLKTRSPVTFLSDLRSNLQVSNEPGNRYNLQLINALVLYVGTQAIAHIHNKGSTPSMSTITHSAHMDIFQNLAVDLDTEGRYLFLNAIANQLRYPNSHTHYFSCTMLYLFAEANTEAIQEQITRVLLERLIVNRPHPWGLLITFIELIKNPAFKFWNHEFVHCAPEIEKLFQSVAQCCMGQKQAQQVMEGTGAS

Row | Structure (SMILES) | HSP72 upregulation inhibition (active/not active) (INA-6 [1]) | activity call (active/not active) for inhibition of HSP27 upregulation (INA-6 [2]) | heat shock response inhibition (active/not active) (INA-6 [3]) | heat shock response inhibition (active/not active) (INA-6 [14]) | Activity (INA-6 [15]) | inhibition [16] | further results
1 | NCCOCCOCCNCCOc1ccc(C(C(=O)NCc2ccccc2)N(C(=O)CCc2ccc(O)cc2)C2CC2)cc1 (stereo not drawn) | inactive | inactive | inactive | – | – | – | –
2 | O=C(CCCC[C@@H]1SC[C@@H]2NC(=O)N[C@@H]21)NCCOCCOCCNCCCCOc1ccc(CCC(=O)N(C2CC2)C(C(=O)NCc2ccccc2)c2ccc(Br)cc2)cc1 (mixture of isomers) | inactive | inactive | inactive | – | – | – | Activity [4]: Active; Activity [5]: Active; Activity [6]: Active; Activity [7]: Active; Activity [8]: Active; Activity [9]: Active; Activity [10]: Active; Activity [11]: Active; Activity [12]: Active; Activity [13]: Active
3 | C/C=C/C(=O)N(Cc1ccccc1Cl)C(C(=O)NC(C)(C)C)c1ccccc1Br (racemic) | Active | Active | Active | Active | Active | Active | –
4 | C/C=C/C(=O)N(Cc1ccco1)C(C(=O)NC1CCCCC1)c1ccccc1Br (racemic) | inactive | inactive | – | inactive | – | – | –
5 | C=CC(=O)N(CCOCCO)C(C(=O)NC(C)(C)C)c1ccccc1Br (racemic) | inactive | inactive | – | inactive | – | – | –
6 | C=CC(=O)N(CCc1ccc(OC)c(OC)c1)C(C(=O)NCCCCC)c1ccccc1Br (racemic) | Active | Active | Active | Active | Active | Active | –
7 | CCCN(C(=O)/C=C/c1ccc(OC)cc1)C(C(=O)NC1CCCCC1)c1ccccc1Br (racemic) | Active | Active | Active | Active | Active | Active | –
8 | CCCN(C(=O)/C=C/c1ccccc1)C(C(=O)NCCN1CCOCC1)c1ccccc1Br (racemic) | inactive | inactive | – | inactive | – | – | –
9 | CN(C(=O)/C=C/c1ccccc1)C(C(=O)NCc1ccccc1)c1ccccc1Br (racemic) | Active | Active | Active | Active | Active | Active | –
10 | O=C(NCCN1CCOCC1)C(c1ccccc1)N(Cc1ccccc1)C(=O)/C=C/c1ccc(Cl)cc1Cl (racemic) | Active | Active | Active | Active | Active | Active | –
11 | O=C(NCCN1CCOCC1)C(c1ccccc1Br)N(Cc1ccccc1)C(=O)/C=C/c1ccc(Cl)cc1Cl (racemic) | Active | Active | Active | Active | Active | Active | –
12 | O=C(NCc1ccccc1)C(c1ccc(Br)cc1)N(C(=O)CCc1ccc(O)cc1)C1CC1 (racemic) | Active | Active | Active | Active | Active | Active | –
13 | O=C(NCc1ccccc1)C(c1ccc(Br)cc1)N(C(=O)CCc1ccccc1)C1CC1 (racemic) | Active | Active | Active | Active | Active | Active | –
14 | O=C(NCc1ccccc1)C(c1ccc(O)cc1)N(C(=O)CCc1ccccc1)C1CC1 (racemic) | inactive | inactive | inactive | inactive | – | – | Activity (INA-6 [17]): inactive
15 | O=C(NCc1ccccc1)C(c1ccc(OCCBr)cc1)N(C(=O)CCc1ccccc1)C1CC1 (racemic) | Active | Active | Active | Active | Active | Active | –
16 | O=C(NCc1ccccc1)C(c1ccccc1)N(C(=O)/C=C/c1ccccc1)C1CC1 (racemic) | Active | Active | Active | Active | Active | Active | –
17 | O=C(NCc1ccccc1)C(c1ccccc1Br)N(Cc1ccccc1)C(=O)/C=C/c1ccccc1 (racemic) | inactive | inactive | – | inactive | – | – | –
